The M2OR odorant receptor database

Key:
Details in all cases: stereoisomer not certain
[1] = molecular target: OR4C16 (Homo sapiens) (UniProt Q8NGL9)
Method in brief: (§1)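 Transient luciferase assays in mammalian cell lines were common, though methods varied by source. The values come from published papers and their supplementary material, with extra details from the original authors when needed. Responsive refers to a measured signal the original authors judged statistically different from baseline, and non-responsive (inactive) to the remainder.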

[2] = test system: OR4C3
Method in brief: as §1

[3] = molecular target: OR4C45 (Homo sapiens) (UniProt A6NMZ5)
Method in brief: as §1
Target sequence in this assay (A6NMZ5 whole entry): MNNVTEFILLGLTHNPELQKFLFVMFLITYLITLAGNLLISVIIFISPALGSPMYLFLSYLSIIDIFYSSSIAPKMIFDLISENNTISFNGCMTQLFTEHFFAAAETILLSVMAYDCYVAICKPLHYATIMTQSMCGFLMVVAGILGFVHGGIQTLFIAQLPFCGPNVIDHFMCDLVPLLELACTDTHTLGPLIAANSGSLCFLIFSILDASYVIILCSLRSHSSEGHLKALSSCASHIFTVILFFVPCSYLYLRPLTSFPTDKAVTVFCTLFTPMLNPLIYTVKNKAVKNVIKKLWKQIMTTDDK

[4] = molecular target: OR4C46 (Homo sapiens) (UniProt A6NHA9)
Chain of OR4C46 (Homo sapiens) (A6NHA9 whole entry): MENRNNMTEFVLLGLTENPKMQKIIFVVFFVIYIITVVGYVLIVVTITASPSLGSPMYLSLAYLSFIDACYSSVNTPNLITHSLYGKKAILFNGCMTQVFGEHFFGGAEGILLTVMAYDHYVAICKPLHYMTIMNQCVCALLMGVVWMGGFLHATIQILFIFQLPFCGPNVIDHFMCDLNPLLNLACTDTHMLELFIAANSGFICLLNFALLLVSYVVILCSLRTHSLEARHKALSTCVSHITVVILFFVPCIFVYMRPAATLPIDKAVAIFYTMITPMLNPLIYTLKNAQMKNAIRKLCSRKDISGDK
Method in brief: as §1

[5] = molecular target: OR4C5 (Homo sapiens) (UniProt Q8NGB2)
Chain of OR4C5 (Homo sapiens) (Q8NGB2 whole entry): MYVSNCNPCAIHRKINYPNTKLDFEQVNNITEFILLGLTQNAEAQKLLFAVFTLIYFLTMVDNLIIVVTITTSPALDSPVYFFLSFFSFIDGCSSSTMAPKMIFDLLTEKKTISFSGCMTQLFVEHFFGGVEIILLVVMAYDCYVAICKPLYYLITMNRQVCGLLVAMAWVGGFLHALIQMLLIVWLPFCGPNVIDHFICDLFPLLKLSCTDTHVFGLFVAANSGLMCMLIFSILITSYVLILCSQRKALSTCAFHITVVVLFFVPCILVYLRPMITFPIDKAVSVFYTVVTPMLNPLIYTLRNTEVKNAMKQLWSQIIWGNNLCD
Method in brief: as §1

[6] = molecular target: OR4C6 (Homo sapiens) (UniProt Q8NH72)
Chain of OR4C6 (Homo sapiens) (Q8NH72 whole entry): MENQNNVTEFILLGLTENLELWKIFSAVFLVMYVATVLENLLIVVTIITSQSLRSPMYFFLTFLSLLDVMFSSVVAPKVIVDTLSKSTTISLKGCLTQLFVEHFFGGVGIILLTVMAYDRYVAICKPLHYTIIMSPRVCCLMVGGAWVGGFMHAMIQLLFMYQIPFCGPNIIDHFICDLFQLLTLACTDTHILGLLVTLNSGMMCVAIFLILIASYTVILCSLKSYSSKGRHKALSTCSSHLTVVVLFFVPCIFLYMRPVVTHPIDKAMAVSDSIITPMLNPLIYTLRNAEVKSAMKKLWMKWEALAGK
Method in brief: as §1

[7] = test system: OR4CB P8T
Method in brief: as §1

[8] = test system: OR4CC
Chain of OR4CC (as listed by the source): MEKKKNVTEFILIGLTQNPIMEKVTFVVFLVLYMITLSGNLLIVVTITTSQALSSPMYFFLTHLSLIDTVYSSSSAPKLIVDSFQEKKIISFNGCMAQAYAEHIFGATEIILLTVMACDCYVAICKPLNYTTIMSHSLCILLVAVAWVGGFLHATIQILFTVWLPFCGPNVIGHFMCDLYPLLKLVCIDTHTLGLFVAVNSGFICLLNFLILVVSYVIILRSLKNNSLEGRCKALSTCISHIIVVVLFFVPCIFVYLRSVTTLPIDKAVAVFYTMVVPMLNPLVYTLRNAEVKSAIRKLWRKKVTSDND
Method in brief: as §1

[9] = test system: OR4CD V133I
Chain of OR4CD V133I (as listed by the source, stated change not applied): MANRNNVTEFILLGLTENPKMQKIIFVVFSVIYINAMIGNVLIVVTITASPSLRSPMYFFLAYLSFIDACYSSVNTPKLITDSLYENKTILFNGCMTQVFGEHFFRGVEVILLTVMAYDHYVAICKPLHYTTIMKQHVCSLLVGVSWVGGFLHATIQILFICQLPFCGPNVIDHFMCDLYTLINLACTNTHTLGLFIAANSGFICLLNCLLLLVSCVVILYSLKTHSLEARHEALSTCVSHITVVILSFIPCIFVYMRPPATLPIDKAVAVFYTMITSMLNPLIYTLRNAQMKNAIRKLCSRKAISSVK
Method in brief: as §1

[10] = test system: OR4CF
Method in brief: as §1

[11] = test system: OR4CG T76A
Chain of OR4CG T76A (as listed by the source, stated change not applied): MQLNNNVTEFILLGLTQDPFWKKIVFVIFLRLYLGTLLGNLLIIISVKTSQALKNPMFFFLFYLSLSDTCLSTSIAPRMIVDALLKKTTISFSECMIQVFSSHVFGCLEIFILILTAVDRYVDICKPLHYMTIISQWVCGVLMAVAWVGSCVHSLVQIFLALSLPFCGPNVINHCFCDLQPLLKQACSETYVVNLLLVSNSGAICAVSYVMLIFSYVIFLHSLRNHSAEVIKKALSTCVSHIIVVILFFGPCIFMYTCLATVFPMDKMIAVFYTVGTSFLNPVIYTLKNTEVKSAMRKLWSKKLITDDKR
Method in brief: as §1

[12] = molecular target: OR4D1 (Homo sapiens) (UniProt Q15615)
Chain of OR4D1 (Homo sapiens) (Q15615 whole entry): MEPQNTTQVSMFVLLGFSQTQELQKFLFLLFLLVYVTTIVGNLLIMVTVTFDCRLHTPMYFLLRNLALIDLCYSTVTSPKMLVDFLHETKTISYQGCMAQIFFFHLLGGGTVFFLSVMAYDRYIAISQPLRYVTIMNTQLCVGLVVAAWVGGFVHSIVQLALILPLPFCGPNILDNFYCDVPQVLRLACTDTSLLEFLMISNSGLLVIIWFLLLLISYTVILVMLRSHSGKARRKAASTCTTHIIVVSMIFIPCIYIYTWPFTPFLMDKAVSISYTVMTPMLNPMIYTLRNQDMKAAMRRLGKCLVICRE
Method in brief: as §1

[13] = molecular target: OR4D10 (Homo sapiens) (UniProt Q8NGI6)
Chain of OR4D10 (Homo sapiens) (Q8NGI6 whole entry): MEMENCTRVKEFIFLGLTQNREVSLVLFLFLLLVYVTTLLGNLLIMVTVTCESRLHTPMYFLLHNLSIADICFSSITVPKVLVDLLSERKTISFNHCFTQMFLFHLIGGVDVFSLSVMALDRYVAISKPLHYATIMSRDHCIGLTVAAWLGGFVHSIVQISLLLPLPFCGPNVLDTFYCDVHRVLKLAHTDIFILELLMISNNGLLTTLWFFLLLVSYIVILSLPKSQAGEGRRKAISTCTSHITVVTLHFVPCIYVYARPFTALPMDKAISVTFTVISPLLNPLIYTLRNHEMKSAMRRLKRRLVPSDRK
Method in brief: as §1

[14] = molecular target: OR4D11 (Homo sapiens) (UniProt Q8NGI4)
Chain of OR4D11 (Homo sapiens) (Q8NGI4 whole entry): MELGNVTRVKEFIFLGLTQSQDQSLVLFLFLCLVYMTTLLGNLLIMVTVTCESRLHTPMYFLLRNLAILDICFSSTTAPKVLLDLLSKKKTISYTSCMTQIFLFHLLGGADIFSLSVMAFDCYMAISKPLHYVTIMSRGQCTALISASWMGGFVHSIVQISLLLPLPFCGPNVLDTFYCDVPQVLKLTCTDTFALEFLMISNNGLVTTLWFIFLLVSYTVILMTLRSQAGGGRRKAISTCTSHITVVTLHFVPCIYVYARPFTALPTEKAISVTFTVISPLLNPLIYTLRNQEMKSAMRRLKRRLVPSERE
Method in brief: as §1

[15] = test system: OR4D1
Chain of OR4D1 (as listed by the source): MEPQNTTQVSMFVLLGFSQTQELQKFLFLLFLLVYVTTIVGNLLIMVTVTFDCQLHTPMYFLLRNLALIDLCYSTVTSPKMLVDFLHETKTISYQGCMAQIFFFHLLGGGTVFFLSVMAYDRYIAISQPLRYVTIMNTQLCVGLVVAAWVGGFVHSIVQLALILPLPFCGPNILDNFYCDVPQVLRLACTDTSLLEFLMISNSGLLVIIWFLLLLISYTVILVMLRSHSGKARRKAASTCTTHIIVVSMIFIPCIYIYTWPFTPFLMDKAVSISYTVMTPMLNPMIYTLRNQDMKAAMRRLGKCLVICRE
Method in brief: as §1

[16] = molecular target: OR4D2 (Homo sapiens) (UniProt P58180)
Chain of OR4D2 (Homo sapiens) (P58180 whole entry): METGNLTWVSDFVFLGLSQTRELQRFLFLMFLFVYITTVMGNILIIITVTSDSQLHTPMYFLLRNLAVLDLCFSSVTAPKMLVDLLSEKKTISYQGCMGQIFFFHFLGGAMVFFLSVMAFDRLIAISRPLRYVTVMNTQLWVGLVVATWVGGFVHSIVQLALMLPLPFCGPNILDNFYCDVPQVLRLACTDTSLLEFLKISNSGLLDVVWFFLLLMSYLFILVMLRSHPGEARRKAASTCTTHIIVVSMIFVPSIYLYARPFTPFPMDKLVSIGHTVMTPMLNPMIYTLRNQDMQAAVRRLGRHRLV
Method in brief: as §1

[17] = test system: OR4D2
Chain of OR4D2 (as listed by the source): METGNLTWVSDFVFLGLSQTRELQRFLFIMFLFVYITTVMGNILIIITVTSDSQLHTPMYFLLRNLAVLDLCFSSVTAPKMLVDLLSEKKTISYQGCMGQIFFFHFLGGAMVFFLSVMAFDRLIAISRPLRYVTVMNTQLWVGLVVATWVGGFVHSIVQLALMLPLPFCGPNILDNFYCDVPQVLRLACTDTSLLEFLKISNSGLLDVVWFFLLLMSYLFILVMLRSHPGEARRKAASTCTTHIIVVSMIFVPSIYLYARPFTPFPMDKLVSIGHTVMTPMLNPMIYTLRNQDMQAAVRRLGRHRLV
Method in brief: as §1

[18] = molecular target: OR4D5 (Homo sapiens) (UniProt Q8NGN0)
Chain of OR4D5 (Homo sapiens) (Q8NGN0 whole entry): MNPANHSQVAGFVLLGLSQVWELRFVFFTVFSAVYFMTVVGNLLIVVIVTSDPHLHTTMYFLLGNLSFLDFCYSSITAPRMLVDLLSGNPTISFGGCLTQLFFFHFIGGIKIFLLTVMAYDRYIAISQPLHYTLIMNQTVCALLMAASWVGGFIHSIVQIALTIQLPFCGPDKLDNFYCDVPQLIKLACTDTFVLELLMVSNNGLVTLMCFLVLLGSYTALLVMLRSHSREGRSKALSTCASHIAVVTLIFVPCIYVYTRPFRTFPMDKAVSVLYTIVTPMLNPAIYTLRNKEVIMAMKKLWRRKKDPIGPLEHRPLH
Method in brief: as §1

[19] = molecular target: OR4C3 (Homo sapiens) (UniProt Q8NH37)
Chain of OR4C3 (Homo sapiens) (Q8NH37 whole entry): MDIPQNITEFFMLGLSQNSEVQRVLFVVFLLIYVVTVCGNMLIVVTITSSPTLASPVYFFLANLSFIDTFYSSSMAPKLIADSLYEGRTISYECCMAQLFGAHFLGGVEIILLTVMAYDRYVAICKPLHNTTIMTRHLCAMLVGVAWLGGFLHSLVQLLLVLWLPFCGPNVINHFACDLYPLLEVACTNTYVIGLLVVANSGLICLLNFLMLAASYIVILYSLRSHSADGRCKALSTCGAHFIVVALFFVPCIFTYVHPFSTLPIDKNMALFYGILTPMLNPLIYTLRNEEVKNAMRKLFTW
Method in brief: as §1

[20] = molecular target: OR4C45 (Homo sapiens) (UniProt A6NMZ5); remark: listed apart in the source
Method in brief: as §1

Measured: odorant receptor agonist call;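 further: active if original authors judged signal statistically different from baseline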

Chain of OR4C16 (Homo sapiens) (Q8NGL9 whole entry): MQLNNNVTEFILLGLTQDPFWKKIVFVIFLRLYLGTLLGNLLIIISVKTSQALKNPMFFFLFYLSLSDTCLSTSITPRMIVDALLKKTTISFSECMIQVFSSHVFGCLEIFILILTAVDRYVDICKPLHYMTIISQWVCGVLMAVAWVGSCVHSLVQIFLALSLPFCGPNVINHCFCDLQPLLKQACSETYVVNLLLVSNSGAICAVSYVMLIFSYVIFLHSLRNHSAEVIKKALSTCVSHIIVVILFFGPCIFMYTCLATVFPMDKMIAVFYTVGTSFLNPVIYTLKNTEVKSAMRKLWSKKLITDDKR

C=CCOC(=O)Cc1ccccc1
not listed: [19] | [20]
inactive: all other assays above

Cc1c([N+](=O)[O-])c(C)c([N+](=O)[O-])c(C(C)(C)C)c1[N+](=O)[O-]
inactive: [1] | [19] | [20] | [4] | [5] | [6] | [12] | [13] | [14] | [16] | [18]
